Source: ChEMBL document CHEMBL5058577, “EUbOPEN Chemogenomics Library 2 (Multiplex)” (2022)

Test system: HEK-293T
Assay: Multiplex assay against HEK293T
Format: toxicity, cell-based
Details: human
Outline: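 Live cells were stained at seeding with Hoechst33342, BioTracker Green Microtubule Cytoskeleton Dye, MitoTracker Red and Annexin V Alexa Fluor 680. Following compound addition, they were imaged on a CQ1 microscope at 37°C and 5% CO2 and gated by CellPathfinder machine learning into Hoechst high-intensity objects or normal cells, with normal cells split into healthy, pyknosed or fragmented nuclei and pyknosed cells into mitotic or apoptotic. Tubulin, mitochondrial-mass and membrane-permeability phenotypes are per cents of healthy-nucleus cells.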

[1] = 12 h, 1 µM, compound concentration 1 uM, replicate 1
[2] = 12 h, 1 µM, compound concentration 1 uM, replicate 2
[3] = 12 h, 10 µM, compound concentration 10 uM, replicate 1
[4] = 12 h, 10 µM, compound concentration 10 uM, replicate 2
[5] = 24 h, 1 µM, compound concentration 1 uM, replicate 1
[6] = 24 h, 1 µM, compound concentration 1 uM, replicate 2
[7] = 24 h, 10 µM, compound concentration 10 uM, replicate 1
[8] = 24 h, 10 µM, compound concentration 10 uM, replicate 2
[9] = 48 h, 1 µM, compound concentration 1 uM, replicate 1
[10] = 48 h, 1 µM, compound concentration 1 uM, replicate 2
[11] = 48 h, 10 µM, compound concentration 10 uM, replicate 1
[12] = 48 h, 10 µM, compound concentration 10 uM, replicate 2

## Cc1cc(O)c(-c2ccc([C@@H](C)CN(C)C)cc2)c2c1[nH]c(=O)c1sccc12
[1]
  Population Apoptotic (%): 63%
  Population Fragmented Nuclei (%): 14%
  Population Healthy Nuclei (%): 49%
  Population Hoechst High Intensity Objects (%): 27%
  Population Membrane Permeable-Phenotype (%): 0%
  Population Mitochondria Different-Phenotype (%): 90%
  Population Mitotic Cells (%): 36%
  Population Normal (%): 72%
  Population Pyknosed Nuclei (%): 36%
  Population Tubulin-Different-Phenotype (%): 78%
  Total Cell Count: 209
[2]
  Population Apoptotic (%): 59%
  Population Fragmented Nuclei (%): 8%
  Population Healthy Nuclei (%): 66%
  Population Hoechst High Intensity Objects (%): 28%
  Population Membrane Permeable-Phenotype (%): 1%
  Population Mitochondria Different-Phenotype (%): 91%
  Population Mitotic Cells (%): 40%
  Population Normal (%): 71%
  Population Pyknosed Nuclei (%): 25%
  Population Tubulin-Different-Phenotype (%): 74%
  Total Cell Count: 207
[3]
  Population Apoptotic (%): 53%
  Population Fragmented Nuclei (%): 6%
  Population Healthy Nuclei (%): 44%
  Population Hoechst High Intensity Objects (%): 41%
  Population Membrane Permeable-Phenotype (%): 0%
  Population Mitochondria Different-Phenotype (%): 100%
  Population Mitotic Cells (%): 46%
  Population Normal (%): 58%
  Population Pyknosed Nuclei (%): 48%
  Population Tubulin-Different-Phenotype (%): 60%
  Total Cell Count: 268
[4]
  Population Apoptotic (%): 70%
  Population Fragmented Nuclei (%): 7%
  Population Healthy Nuclei (%): 60%
  Population Hoechst High Intensity Objects (%): 28%
  Population Mitochondria Different-Phenotype (%): 94%
  Population Mitotic Cells (%): 29%
  Population Normal (%): 71%
  Population Pyknosed Nuclei (%): 31%
  Population Tubulin-Different-Phenotype (%): 72%
  Total Cell Count: 195
[5]
  Population Apoptotic (%): 65%
  Population Fragmented Nuclei (%): 9%
  Population Healthy Nuclei (%): 60%
  Population Hoechst High Intensity Objects (%): 21%
  Population Membrane Permeable-Phenotype (%): 0%
  Population Mitochondria Different-Phenotype (%): 89%
  Population Mitotic Cells (%): 34%
  Population Normal (%): 78%
  Population Pyknosed Nuclei (%): 30%
  Population Tubulin-Different-Phenotype (%): 67%
  Total Cell Count: 230
[6]
  Population Apoptotic (%): 68%
  Population Healthy Nuclei (%): 70%
  Population Mitochondria Different-Phenotype (%): 93%
  Population Mitotic Cells (%): 31%
  Population Pyknosed Nuclei (%): 19%
  Population Tubulin-Different-Phenotype (%): 74%
  Total Cell Count: 205
[7]
  Population Apoptotic (%): 73%
  Population Fragmented Nuclei (%): 8%
  Population Healthy Nuclei (%): 67%
  Population Hoechst High Intensity Objects (%): 36%
  Population Membrane Permeable-Phenotype (%): 1%
  Population Mitochondria Different-Phenotype (%): 92%
  Population Mitotic Cells (%): 26%
  Population Normal (%): 63%
  Population Pyknosed Nuclei (%): 24%
  Population Tubulin-Different-Phenotype (%): 70%
  Total Cell Count: 290
[8]
  Population Apoptotic (%): 85%
  Population Fragmented Nuclei (%): 7%
  Population Healthy Nuclei (%): 69%
  Population Hoechst High Intensity Objects (%): 25%
  Population Membrane Permeable-Phenotype (%): 0%
  Population Mitochondria Different-Phenotype (%): 93%
  Population Mitotic Cells (%): 14%
  Population Normal (%): 74%
  Population Pyknosed Nuclei (%): 23%
  Population Tubulin-Different-Phenotype (%): 80%
  Total Cell Count: 203
[9]
  Population Apoptotic (%): 86%
  Population Fragmented Nuclei (%): 13%
  Population Healthy Nuclei (%): 65%
  Population Hoechst High Intensity Objects (%): 24%
  Population Membrane Permeable-Phenotype (%): 0%
  Population Mitochondria Different-Phenotype (%): 90%
  Population Mitotic Cells (%): 13%
  Population Normal (%): 75%
  Population Pyknosed Nuclei (%): 20%
  Population Tubulin-Different-Phenotype (%): 76%
  Total Cell Count: 249
[10]
  Population Apoptotic (%): 69%
  Population Fragmented Nuclei (%): 16%
  Population Healthy Nuclei (%): 67%
  Population Hoechst High Intensity Objects (%): 25%
  Population Mitochondria Different-Phenotype (%): 96%
  Population Mitotic Cells (%): 30%
  Population Normal (%): 74%
  Population Pyknosed Nuclei (%): 16%
  Population Tubulin-Different-Phenotype (%): 70%
  Total Cell Count: 212
[11]
  Population Apoptotic (%): 86%
  Population Fragmented Nuclei (%): 15%
  Population Healthy Nuclei (%): 64%
  Population Hoechst High Intensity Objects (%): 40%
  Population Membrane Permeable-Phenotype (%): 1%
  Population Mitochondria Different-Phenotype (%): 92%
  Population Mitotic Cells (%): 13%
  Population Normal (%): 59%
  Population Pyknosed Nuclei (%): 20%
  Population Tubulin-Different-Phenotype (%): 54%
  Total Cell Count: 298
[12]
  Population Apoptotic (%): 87%
  Population Fragmented Nuclei (%): 13%
  Population Healthy Nuclei (%): 58%
  Population Hoechst High Intensity Objects (%): 34%
  Population Membrane Permeable-Phenotype (%): 0%
  Population Mitochondria Different-Phenotype (%): 100%
  Population Mitotic Cells (%): 12%
  Population Normal (%): 65%
  Population Pyknosed Nuclei (%): 28%
  Population Tubulin-Different-Phenotype (%): 73%
  Total Cell Count: 223
